According to ChEMBL document CHEMBL1649415, “Synthesis, physicochemical characterization, and biological activities of new carnosine derivatives stable in human serum as potential neuroprotective agents” (J Med Chem, 2011):
Activity calls are given as the source filed them. The calls are words filed in the database; no cut-off is given here.

Tests used:
[1] = Lipophilicity, log D of the compound by shake-flask technique; assay type: physicochemical; conditions: octanol/water
Procedure, shortened: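 Shake-flask at pH 7.4, in phosphate buffer with ionic strength 0.15 M KCl and mutually presaturated n-octanol (4 h). Compound about 0.1 mM in the aqueous phase, shaken about 20 min, then centrifuged. Aqueous concentration measured by UV at 230 nm; at least seven log D determinations per compound.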

Serum = assay: Stability of the compound in human serum after 3 hrs; assay type: ADME, cell-free
Procedure, shortened: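 Compound added from a 10 mM aqueous stock to human serum preheated to 37 °C, giving 0.5 mM final, and incubated at 37 ± 0.5 °C. At intervals, aliquots were deproteinized with an equal volume of acetonitrile/0.1% TFA, centrifuged and filtered. Analysis by RP-HPLC on C18 with methanol/20 mM sodium acetate pH 4.5-5 mM SDS (80/20 to 60/40).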

[2] = Antioxidant activity against CuSO4-induced LDL oxidation assessed as delta-lag time at 100 uM by antioxidation assay; assay type: functional
Procedure, shortened: (§1)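 Human plasma LDL (EDTA-treated donor plasma, density 1.019-1.063 g/mL fraction by ultracentrifugation, desalted) diluted in 10 mM phosphate buffer pH 7.4 to 50 µg protein/mL. Compound added at 100 µM final, oxidation started with CuSO4 2.5 µM final at 37 °C. Conjugated dienes followed at 234 nm over 6 h. Lag-time change versus control and propagation rate (ε234 = 29500 M-1 cm-1) derived; mean ± SEM.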

[3] = Antioxidant activity against CuSO4-induced LDL oxidation measured per mg og LDL product assessed as propagation rate of the oxidation at 100 uM by antioxidation assay; assay type: functional; procedure, shortened: as §1
[4] = Antioxidant activity assessed as 4-hydroxy-trans-2,3-nonenal scavenging activity at 1 mM after 1 hr by HPLC relative to control; assay type: functional
Procedure, shortened: (§2)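 HNE (50 µM final) incubated with compound (1 mM final) in 1 mM phosphate buffer pH 7.4 at 37 °C for up to 24 h. Samples were injected directly onto reverse-phase C18 HPLC to measure remaining HNE. Scavenging % = 100 − (HNE left with scavenger / HNE left in control × 100); mean ± SEM.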

[5] = Antioxidant activity assessed as 4-hydroxy-trans-2,3-nonenal scavenging activity at 1 mM after 6 hrs by HPLC relative to control; assay type: functional; procedure, shortened: as §2
[6] = Antioxidant activity assessed as 4-hydroxy-trans-2,3-nonenal scavenging activity at 1 mM after 24 hrs by HPLC relative to control; assay type: functional; procedure, shortened: as §2
[7] = Toxicity in mouse primary hippocampal neuron assessed as adverse effect at 100 uM after 24 hrs; assay type: tissue-based, Hippocampus
Neuron [8] = assay: Cytoprotective effect in mouse primary hippocampal neuron assessed as reduction in 4-hydroxy-trans-2,3-nonenal-induced damage at 100 uM after 24 hrs; assay type: functional, Hippocampus; set-up: scale not given: the % may be the effect or the level left
Procedure, shortened: (§3)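 They were grown 6 days in B-27 neurobasal medium at 37 °C, 5% CO2. Compound (100 µM in medium) was given alone or as pretreatment before HNE 10 µM, for 24 h. Death was scored by trypan blue exclusion against pre-incubation counts; mean ± SEM, n = 4-7, paired t test.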

Neuron [9] = assay: Cytoprotective effect in mouse primary hippocampal neuron assessed as reduction in 4-hydroxy-trans-2,3-nonenal-induced neuronal disruption at 100 uM after 24 hrs; assay type: functional, tissue-based; conditions: Hippocampus; procedure, shortened: as §3
[10] = Drug level in Wistar rat brain measured per gram of tissue at 20 mg/kg, iv after 3 hrs; assay type: ADME, organism-based; set-up: dose 20 mg/kg, route intravenous; conditions: read-out: Drug uptake
Procedure, shortened: (§4)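 Male Wistar rats, 200-250 g, given 20 mg/kg i.v. in 0.9% saline; 3 rats per time point, killed at 1.5 or 3 h. Heparinized blood and brain homogenized in equal volume of cold water were deproteinized with acetonitrile/0.1% TFA, centrifuged and filtered. RP-HPLC on C18 with methanol/20 mM sodium acetate pH 4.5-5 mM SDS (70/30), detection 210 and 223 nm; spiked untreated-rat samples used as standards.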

[11] = Drug level in Wistar rat brain measured per gram of tissue at 20 mg/kg, iv after 1.5 hrs; assay type: ADME, organism-based; set-up: dose 20 mg/kg, route intravenous; conditions: read-out: Drug uptake; procedure, shortened: as §4
[12] = Drug level in Wistar rat blood at 20 mg/kg, iv after 1.5 hrs; assay type: ADME, organism-based; set-up: dose 20 mg/kg, route intravenous; conditions: whole blood, read-out: Drug uptake; procedure, shortened: as §4

SMILES | logD [1] | Stability (Serum) | concentration at 3 h [10] | concentration at 1.5 h [11] | concentration at 1.5 h [12] | TIME [2] | Activity [3] | Activity [4] | Activity [5] | Activity [6] | Activity [7] | Activity (Neuron [8]) | Activity (Neuron [9])
CNC(=O)[C@H](Cc1c[nH]cn1)NC(=O)CCN.O=C(O)C(F)(F)F | – | Stable | – | – | – | 1.25 h | 6.8 nmol/min | 8% | 35.2% | 75.4% | – | – | –
CCNC(=O)[C@H](Cc1c[nH]cn1)NC(=O)CCN.O=C(O)C(F)(F)F | – | Stable | – | – | – | 1.13 h | 7 nmol/min | 8.4% | 32.9% | 70.9% | – | – | –
NCCC(=O)N[C@@H](Cc1c[nH]cn1)C(=O)NCc1ccccc1.O=C(O)C(F)(F)F | -1.76 | Stable | – | – | – | 1.42 h | 5.2 nmol/min | 7.2% | 29.3% | 72.8% | – | – | –
NCCC(=O)N[C@@H](Cc1c[nH]cn1)C(=O)NCC1CCCCC1.O=C(O)C(F)(F)F | -0.94 | Stable | – | – | – | 1.42 h | 5.6 nmol/min | 12.8% | 28.2% | 62.5% | – | – | –
CCOC[C@H](Cc1c[nH]cn1)NC(=O)CCN.O=C(O)C(F)(F)F | -2.17 | Stable | – | – | – | -0.0667 h | 12.2 nmol/min | 17.9% | 60.7% | 86.2% | – | – | –
NCCC(=O)N[C@@H](Cc1cnc[nH]1)C(=O)O [CARNOSINE] | – | Stable | – | – | – | – | – | – | – | – | Non-toxic | – | –
CCCCOc1ccc(CNC(=O)[C@H](Cc2c[nH]cn2)NC(=O)CCN)cc1.O=C(O)C(F)(F)F | -0.13 | Stable | – | – | – | 0.817 h | 10 nmol/min | 8.8% | 32.6% | 80.7% | – | – | –
CCCNC(=O)[C@H](Cc1c[nH]cn1)NC(=O)CCN.O=C(O)C(F)(F)F | -2.72 | Stable | 1100 ng/g | 600 ng/g | 260 ng/mL | 1.13 h | 7.7 nmol/min | 12.5% | 42.7% | 81% | Non-toxic | 40% | Active
NCCC(=O)N[C@@H](Cc1c[nH]cn1)C(=O)O [CARNOSINE] | – | – | – | – | – | 1.12 h | 5.8 nmol/min | 20.4% | 59.6% | 88.8% | – | 6% | –
NCCC(=O)N[C@@H](Cc1c[nH]cn1)C(N)=O.O=C(O)C(F)(F)F | – | Stable | – | – | – | 1.07 h | 7.7 nmol/min | 10.2% | 31.6% | 77.7% | – | – | –

The next lines start with results.

logD [1] | Stability (Serum) | concentration at 3 h [10] | concentration at 1.5 h [11] | concentration at 1.5 h [12] | SMILES | TIME [2] | Activity [3] | Activity [4] | Activity [5] | Activity [6] | Activity [7] | Activity (Neuron [8]) | Activity (Neuron [9])
-0.88 | Stable | – | – | – | CCCCCCNC(=O)[C@H](Cc1c[nH]cn1)NC(=O)CCN.O=C(O)C(F)(F)F | 1.32 h | 6.7 nmol/min | 12% | 35.4% | 75.9% | – | – | –
-0.23 | Stable | – | – | – | CCCCCCCCNC(=O)[C@H](Cc1c[nH]cn1)NC(=O)CCN.O=C(O)C(F)(F)F | 0.717 h | 11.8 nmol/min | 12.8% | 49.7% | 86.7% | – | – | –
-2.01 | Stable | – | – | – | CCCCNC(=O)[C@H](Cc1c[nH]cn1)NC(=O)CCN.O=C(O)C(F)(F)F | 1.37 h | 5.7 nmol/min | 12.5% | 36.2% | 75.2% | – | – | –
0.93 | Stable | – | – | – | CCCCCCCCCCCCNC(=O)[C@H](Cc1c[nH]cn1)NC(=O)CCN.O=C(O)C(F)(F)F | -0.05 h | 14.5 nmol/min | – | – | – | – | – | –
0.85 | Stable | – | – | – | CCCCCCCCCCNC(=O)[C@H](Cc1c[nH]cn1)NC(=O)CCN.O=C(O)C(F)(F)F | 0.15 h | 21 nmol/min | – | – | – | – | – | –
